Measured values as given in ChEMBL document CHEMBL5724801, “EUbOPEN Chemogenomics Library - Multiplex” (2024).
Where “and” joins values, the source holds several entries; their conditions need not be identical. Identical values can stand only once.

System: HEK-293T
Test: Multiplex assay against HEK293T
Format: toxicity, cell-based
Conditions: human
Outline: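 Values for tubulin, mitochondrial-mass and membrane-permeability phenotypes are per cents of cells with healthy nuclei. These cells were identified by CellPathfinder machine-learning gating of live cells that had been stained at seeding with Hoechst33342, BioTracker Green Microtubule Cytoskeleton Dye, MitoTracker Red and Annexin V Alexa Fluor 680 and imaged on a CQ1 microscope at 37°C and 5% CO2 after compound addition. The gating first set Hoechst high-intensity objects apart from normal cells, then split normal cells into healthy, pyknosed or fragmented nuclei, and pyknosed cells into mitotic or apoptotic.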

[1] = 12 h, 1 µM, compound concentration 1 uM
[2] = 12 h, 10 µM, compound concentration 10 uM
[3] = 24 h, 1 µM, compound concentration 1 uM
[4] = 24 h, 10 µM, compound concentration 10 uM
[5] = 48 h, 1 µM, compound concentration 1 uM
[6] = 48 h, 10 µM, compound concentration 10 uM

With CC(C)(C)c1ccc(CSc2cnn(C(C)(C)C)c(=O)c2Cl)cc1 [PYRIDABEN] the “Population Apoptotic (%)” value [1] was 51% and 28%, the “Population Fragmented Nuclei (%)” value [1] was 7% and 6% and the “Population Healthy Nuclei (%)” value [1] was 78% and 83%. The “Population Hoechst High Intensity Objects (%)” value [1] was 12% and 8%, the “Population Membrane Permeable-Phenotype (%)” value [1] was 0% and the “Population Mitochondria Different-Phenotype (%)” value [1] was 51% and 63%. The “Population Mitotic Cells (%)” value [1] was 48% and 71%, the “Population Normal (%)” value [1] was 87% and 91% and the “Population Pyknosed Nuclei (%)” value [1] was 14% and 10%. For the same compound, the “Population Tubulin-Different-Phenotype (%)” value [1] was 34% and 30%, the “Total Cell Count” value [1] was 299 and 306 and the “Population Apoptotic (%)” value [2] was 56% and 62%. For the same compound, the “Population Fragmented Nuclei (%)” value [2] was 6% and 8%, the “Population Healthy Nuclei (%)” value [2] was 77% and 74% and the “Population Hoechst High Intensity Objects (%)” value [2] was 11% and 17%. The “Population Membrane Permeable-Phenotype (%)” value [2] was 0%, the “Population Mitochondria Different-Phenotype (%)” value [2] was 75% and 81% and the “Population Mitotic Cells (%)” value [2] was 44% and 37%. For the same compound, the “Population Normal (%)” value [2] was 88% and 82%, the “Population Pyknosed Nuclei (%)” value [2] was 15% and 16% and the “Population Tubulin-Different-Phenotype (%)” value [2] was 55% and 38%. For the same compound, the “Total Cell Count” value [2] was 359 and 236, the “Population Apoptotic (%)” value [3] was 33% and 35% and the “Population Fragmented Nuclei (%)” value [3] was 7%. For the same compound, the “Population Healthy Nuclei (%)” value [3] was 80% and 83%, the “Population Hoechst High Intensity Objects (%)” value [3] was 9% and 8% and the “Population Membrane Permeable-Phenotype (%)” value [3] was 0%. For the same compound, the “Population Mitochondria Different-Phenotype (%)” value [3] was 37% and 43%, the “Population Mitotic Cells (%)” value [3] was 66% and 64% and the “Population Normal (%)” value [3] was 90% and 91%. For the same compound, the “Population Pyknosed Nuclei (%)” value [3] was 11% and 8%, the “Population Tubulin-Different-Phenotype (%)” value [3] was 27% and 22% and the “Total Cell Count” value [3] was 373 and 370. For the same compound, the “Population Apoptotic (%)” value [4] was 44% and 46%, the “Population Fragmented Nuclei (%)” value [4] was 7% and 8% and the “Population Healthy Nuclei (%)” value [4] was 79% and 70%. The “Population Hoechst High Intensity Objects (%)” value [4] was 10% and 23%, the “Population Membrane Permeable-Phenotype (%)” value [4] was 0% and the “Population Mitochondria Different-Phenotype (%)” value [4] was 68% and 65%. For the same compound, the “Population Mitotic Cells (%)” value [4] was 55% and 53%, the “Population Normal (%)” value [4] was 89% and 76% and the “Population Pyknosed Nuclei (%)” value [4] was 12% and 21%. For the same compound, the “Population Tubulin-Different-Phenotype (%)” value [4] was 52% and 25%, the “Total Cell Count” value [4] was 386 and 252 and the “Population Apoptotic (%)” value [5] was 19% and 30%. For the same compound, the “Population Fragmented Nuclei (%)” value [5] was 11% and 9%, the “Population Healthy Nuclei (%)” value [5] was 80% and 84% and the “Population Hoechst High Intensity Objects (%)” value [5] was 5% and 4%. The “Population Membrane Permeable-Phenotype (%)” value [5] was 0%, the “Population Mitochondria Different-Phenotype (%)” value [5] was 25% and 21% and the “Population Mitotic Cells (%)” value [5] was 80% and 69%. For the same compound, the “Population Normal (%)” value [5] was 94% and 95%, the “Population Pyknosed Nuclei (%)” value [5] was 7% and 6% and the “Population Tubulin-Different-Phenotype (%)” value [5] was 14% and 13%. For the same compound, the “Total Cell Count” value [5] was 585 and 522, the “Population Apoptotic (%)” value [6] was 48% and 64% and the “Population Fragmented Nuclei (%)” value [6] was 8% and 13%. For the same compound, the “Population Healthy Nuclei (%)” value [6] was 79% and 71%, the “Population Hoechst High Intensity Objects (%)” value [6] was 11% and 14% and the “Population Membrane Permeable-Phenotype (%)” value [6] was 0%. The “Population Mitochondria Different-Phenotype (%)” value [6] was 59% and 48%, the “Population Mitotic Cells (%)” value [6] was 51% and 35% and the “Population Normal (%)” value [6] was 88% and 85%. For the same compound, the “Population Pyknosed Nuclei (%)” value [6] was 12% and 14%, the “Population Tubulin-Different-Phenotype (%)” value [6] was 43% and 28% and the “Total Cell Count” value [6] was 424 and 290.

For CCn1cnc2c(-c3ccc(F)c(-c4ccc(S(=O)(=O)CC)cc4OC)c3)cnnc21 [DARIGABAT], the “Population Apoptotic (%)” value [1] was 11.84% and 26.37%, the “Population Fragmented Nuclei (%)” value [1] was 2.08% and 6.03% and the “Population Healthy Nuclei (%)” value [1] was 45.14% and 15.52%. For the same compound, the “Population Hoechst High Intensity Objects (%)” value [1] was 0.69% and 0%, the “Population Membrane Permeable-Phenotype (%)” value [1] was 1.54% and 0% and the “Population Mitochondria Different-Phenotype (%)” value [1] was 30.77% and 11.11%. For the same compound, the “Population Mitotic Cells (%)” value [1] was 88.16% and 73.63%, the “Population Normal (%)” value [1] was 99.31% and 100% and the “Population Pyknosed Nuclei (%)” value [1] was 52.78% and 78.45%. The “Population Tubulin-Different-Phenotype (%)” value [1] was 7.69% and 16.67%, the “Total Cell Count” value [1] was 290 and 116 and the “Population Apoptotic (%)” value [2] was 21.29% and 10%. The “Population Fragmented Nuclei (%)” value [2] was 1.32% and 0.75%, the “Population Hoechst High Intensity Objects (%)” value [2] was 0.44% and 0% and the “Population Membrane Permeable-Phenotype (%)” value [2] was 0%. The “Population Mitochondria Different-Phenotype (%)” value [2] was 28.57% and 46.15%, the “Population Mitotic Cells (%)” value [2] was 78.71% and 90% and the “Population Normal (%)” value [2] was 99.56% and 100%. The “Population Pyknosed Nuclei (%)” value [2] was 67.98% and 89.55%, the “Population Tubulin-Different-Phenotype (%)” value [2] was 40% and 69.23% and the “Total Cell Count” value [2] was 229 and 134. For the same compound, the “Population Apoptotic (%)” value [3] was 18.67% and 32.22%, the “Population Fragmented Nuclei (%)” value [3] was 2.2% and 5.36% and the “Population Hoechst High Intensity Objects (%)” value [3] was 0.22% and 1.75%. The “Population Membrane Permeable-Phenotype (%)” value [3] was 1.8% and 0%, the “Population Mitochondria Different-Phenotype (%)” value [3] was 24.46% and 31.25% and the “Population Mitotic Cells (%)” value [3] was 81.33% and 67.78%. The “Population Normal (%)” value [3] was 99.78% and 98.25%, the “Population Pyknosed Nuclei (%)” value [3] was 36.56% and 80.36% and the “Population Tubulin-Different-Phenotype (%)” value [3] was 17.63% and 6.25%. The “Population Apoptotic (%)” value [4] was 40.69% and 29.17%, the “Population Fragmented Nuclei (%)” value [4] was 0.43% and 1.46% and the “Population Hoechst High Intensity Objects (%)” value [4] was 0.86% and 0%. For the same compound, the “Population Membrane Permeable-Phenotype (%)” value [4] was 0% and 6.67%, the “Population Mitochondria Different-Phenotype (%)” value [4] was 61.9% and 46.67% and the “Population Mitotic Cells (%)” value [4] was 59.31% and 70.83%. The “Population Normal (%)” value [4] was 99.14% and 100%, the “Population Pyknosed Nuclei (%)” value [4] was 63.04% and 87.59% and the “Total Cell Count” value [4] was 232 and 137. For the same compound, the “Population Apoptotic (%)” value [5] was 12.68% and 27.16%, the “Population Fragmented Nuclei (%)” value [5] was 3.42% and 2.05% and the “Population Healthy Nuclei (%)” value [5] was 77.19% and 42.47%. The “Population Hoechst High Intensity Objects (%)” value [5] was 0%, the “Population Membrane Permeable-Phenotype (%)” value [5] was 3.54% and 1.61% and the “Population Mitochondria Different-Phenotype (%)” value [5] was 36.28% and 61.29%. For the same compound, the “Population Mitotic Cells (%)” value [5] was 87.32% and 72.84%, the “Population Normal (%)” value [5] was 100% and the “Population Pyknosed Nuclei (%)” value [5] was 19.4% and 55.48%. For the same compound, the “Population Apoptotic (%)” value [6] was 55.34% and 39.62%, the “Population Fragmented Nuclei (%)” value [6] was 1.71% and 3.1% and the “Population Hoechst High Intensity Objects (%)” value [6] was 0.34% and 0%. For the same compound, the “Population Membrane Permeable-Phenotype (%)” value [6] was 1.08% and 0%, the “Population Mitochondria Different-Phenotype (%)” value [6] was 92.97% and 73.68% and the “Population Mitotic Cells (%)” value [6] was 44.66% and 60.38%. The “Population Normal (%)” value [6] was 99.66% and 100%, the “Population Pyknosed Nuclei (%)” value [6] was 35.15% and 82.17% and the “Total Cell Count” value [6] was 294 and 129.
